The source of these data is the array DNA melting data of Ke et al. (doi:10.1101/2024.01.08.574731).

The nature of series [1]: melting temperature; fluorescence melt of hairpins on a sequencing array, two-state fit, raised by 9.35 °C to match UV melts. The settings on record: sodium 0.088 M. In outline:
(§1)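 Library hairpins on a sequenced MiSeq flow cell carried annealed Cy3 and quencher oligos, and their Cy3 fluorescence was imaged in 50 mM Na-HEPES pH 8.0 with 25 mM NaCl, in 2.5 °C steps up to 60 °C. Signals were normalised to Cy3 before quenching and to control constructs. Melting temperature and folding enthalpy were obtained from bootstrapped two-state fits, combined by inverse-variance weighting across four replicates, and the fitted temperatures were then raised by 9.35 °C to match UV melts.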

Series [2] can be described thus: folding enthalpy; higher = less favourable; fluorescence melt of hairpins on a sequencing array, two-state fit. To be noted: sodium 0.088 M. In outline:
as §1

CGCACCGGAAACGGCGCG (((.(((....))).))): the Tm in series [1] stood at 60.9 °C. Further, the folding enthalpy in series [2] was -52.1 kcal/mol.

Take CGCACGGAAACGTCCGCG ((((((....)))..))): the Tm in series [1] was 41.2 °C. For the same sequence, the folding enthalpy in series [2] was -19.1 kcal/mol.

In the case of CGCACGGAAACGTCGGCG ((((((....)))..))), the Tm in series [1] was found to be 46.6 °C. The folding enthalpy in series [2] is -24 kcal/mol.

As to CGCACTCGGAAACGAGCG (((..(((....)))))), the Tm in series [1] turned out to be 39.9 °C. Moreover, in series [2], the folding enthalpy is -14.1 kcal/mol.

For CGCAGCGGAAACGCCGCG (((.(((....))).))), in series [1], the Tm worked out at 58 °C. For the same sequence, the folding enthalpy in series [2] was -34 kcal/mol.

In the case of CGCAGGAAACTGCG (((((....))))), the Tm in series [1] came out at 60.3 °C. Also, the folding enthalpy in series [2] was -25.9 kcal/mol.

On to CGCAGTCGGAAACGAGCG (((..(((....)))))), for which the Tm in series [1] was found to be 36 °C. In series [2], the folding enthalpy was -10.9 kcal/mol.

With CGCATACGGAAACGTGCG (((..(((....)))))), the Tm in series [1] is 48.9 °C. Moreover, the folding enthalpy in series [2] is -30.2 kcal/mol.

In the case of CGCCATCGGAAACGAGCG (((..(((....)))))), in series [1], the Tm came out at 37 °C. Further, the folding enthalpy in series [2] is -18.1 kcal/mol.

With CGCCCGGAAACGGAGCG ((((((....))).))), the Tm in series [1] stood at 58.3 °C. In series [2], the folding enthalpy is -31.8 kcal/mol.

Consider CGCCCGGAAACGGCCGCG ((((((....)))..))), for which, in series [1], the Tm was 43.8 °C. In series [2], the folding enthalpy is -19.6 kcal/mol.

Consider CGCCCGGAAACGGGAGCG ((((((....)))..))), for which the Tm in series [1] came out at 55.3 °C. Besides, the folding enthalpy in series [2] is -15.3 kcal/mol.

Turning to CGCCGCGGAAACGCAGCG (((.(((....))).))), the Tm in series [1] is 59 °C. In addition, in series [2], the folding enthalpy is -37.5 kcal/mol.

Take CGCCTACGGAAACGTGCG (((..(((....)))))): in series [1], the Tm worked out at 39.4 °C. The folding enthalpy in series [2] is -23.2 kcal/mol.

As to CGCCTCCGGAAACGGGCG (((..(((....)))))), the Tm in series [1] is 48.1 °C. In series [2], the folding enthalpy is -25.6 kcal/mol.

On to CGCGACGGAAACGTAGCG (((.(((....))).))), for which the Tm in series [1] was 58.6 °C. In series [2], the folding enthalpy is -38.6 kcal/mol.

For CGCGACGGAAACGTGGCG (((.(((....))).))), the Tm in series [1] is 56.9 °C. Further, in series [2], the folding enthalpy is -49 kcal/mol.

Take CGCGACGGAAACGTTGCG (((.(((....))).))): in series [1], the Tm worked out at 61 °C. For the same sequence, the folding enthalpy in series [2] was -54.2 kcal/mol.

Regarding CGCGCCGGAAACGGGCG (((.(((....)))))), in series [1], the Tm amounted to 60.4 °C. Besides, the folding enthalpy in series [2] was -26.4 kcal/mol.

As for CGCGCGGAAACGCTTGCG ((((((....)))..))), the Tm in series [1] was 49.4 °C. In addition, the folding enthalpy in series [2] was -21.5 kcal/mol.

On to “CGCGGAAAAACAACAACAACCGCG ((....................))”, for which the Tm in series [1] was 37.3 °C. For the same sequence, the folding enthalpy in series [2] was -29.6 kcal/mol.

For CGCGGAAAAATCCGCG ((((((....)))))), in series [1], the Tm came to 58.9 °C. Also, the folding enthalpy in series [2] is -38.1 kcal/mol.

For CGCGGAAAACTCCGCG ((((((....)))))), the Tm in series [1] amounted to 62 °C. Also, in series [2], the folding enthalpy is -38.9 kcal/mol.

Take CGCGGAAAGCTCCGCG ((((((....)))))): in series [1], the Tm is 68.7 °C. In addition, the folding enthalpy in series [2] is -28.3 kcal/mol.

Consider CGCGGAACACTCCGCG ((((((....)))))), for which, in series [1], the Tm was 63.3 °C. Moreover, the folding enthalpy in series [2] was -34.8 kcal/mol.

For the sequence CGCGGAACTATCCGCG ((((((....)))))), the Tm in series [1] worked out at 68.7 °C. Moreover, the folding enthalpy in series [2] is -31.2 kcal/mol.

In the case of CGCGGAAGAATCCGCG ((((((....)))))), the Tm in series [1] was 69 °C. Moreover, the folding enthalpy in series [2] was -32.1 kcal/mol.

CGCGGAAGATTCCGCG ((((((....)))))): the Tm in series [1] is 68.9 °C. Moreover, the folding enthalpy in series [2] was -38.7 kcal/mol.

In the case of CGCGGAAGCATCCGCG ((((((....)))))), the Tm in series [1] was 60.3 °C. Moreover, the folding enthalpy in series [2] was -27.5 kcal/mol.

For CGCGGAAGGCTCCGCG ((((((....)))))), the Tm in series [1] came to 68.7 °C. In addition, in series [2], the folding enthalpy was -30.1 kcal/mol.

Regarding CGCGGAAGGGTCCGCG ((((((....)))))), the Tm in series [1] is 69.3 °C. For the same sequence, in series [2], the folding enthalpy was -29.1 kcal/mol.

Regarding CGCGGAAGTATCCGCG ((((((....)))))), the Tm in series [1] stood at 69 °C. Besides, the folding enthalpy in series [2] was -37.9 kcal/mol.

On to CGCGGAATAATCCGCG ((((((....)))))), for which, in series [1], the Tm stood at 67.7 °C. In series [2], the folding enthalpy is -34.7 kcal/mol.

CGCGGACAACTCCGCG ((((((....)))))): the Tm in series [1] amounted to 64.9 °C. Besides, in series [2], the folding enthalpy was -31.9 kcal/mol.

In the case of CGCGGACCGCTCCGCG ((((((....)))))), in series [1], the Tm worked out at 63.1 °C. In series [2], the folding enthalpy is -34.1 kcal/mol.

Take CGCGGACTACTCCGCG ((((((....)))))): the Tm in series [1] came out at 69 °C. In series [2], the folding enthalpy is -30.9 kcal/mol.

For CGCGGAGAGTCCGCG ((((((...)))))), in series [1], the Tm turned out to be 69 °C. Moreover, in series [2], the folding enthalpy is -27 kcal/mol.
